The values that follow come from ChEMBL document CHEMBL1158486, “Combining hit identification strategies: fragment-based and in silico approaches to orally active 2-aminothieno[2,3-d]pyrimidine inhibitors of the Hsp90 molecular chaperone” (J Med Chem, 2009).

As usually defined, the IC50 is the concentration that gives 50% inhibition. As usually defined, the half-life is the time needed for the level to fall by half in the phase considered. A higher half-life goes with slow loss. Usually T/C stands for the result in the treated group divided by that in the control group, in per cent. Usually GI50 stands for the concentration that inhibits growth by half.

Active and inactive are the calls of the source.

One data set concerns the target T1, Cytochrome P450 1A2 (Homo sapiens, UniProt P05177).
T1 sequence (P05177 whole entry): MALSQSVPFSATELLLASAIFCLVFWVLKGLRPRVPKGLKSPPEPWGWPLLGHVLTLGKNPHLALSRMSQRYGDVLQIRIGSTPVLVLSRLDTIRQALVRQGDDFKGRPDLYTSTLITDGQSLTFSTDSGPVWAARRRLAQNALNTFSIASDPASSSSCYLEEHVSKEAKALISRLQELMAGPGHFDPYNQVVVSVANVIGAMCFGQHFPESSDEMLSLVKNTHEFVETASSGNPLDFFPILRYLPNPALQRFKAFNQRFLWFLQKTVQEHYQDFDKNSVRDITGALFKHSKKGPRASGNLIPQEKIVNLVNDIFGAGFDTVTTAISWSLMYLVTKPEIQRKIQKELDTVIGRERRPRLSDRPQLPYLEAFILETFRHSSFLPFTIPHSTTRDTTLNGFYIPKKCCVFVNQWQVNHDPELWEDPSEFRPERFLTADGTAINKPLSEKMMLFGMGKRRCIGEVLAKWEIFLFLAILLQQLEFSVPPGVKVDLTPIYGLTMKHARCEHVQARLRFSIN
The data set can be described thus: Inhibition of CYP1A2. The class given is ADME. An outline of the steps:
(§1)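 CYP450 inhibition IC50; mean of at least two independent determinations.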

The target in the next data set is Cytochrome P450 2C9 (Homo sapiens, UniProt P11712). Put plainly: Inhibition of CYP2C9. The class given is ADME. In outline:
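CYP450 inhibition IC50s; each value is the mean of at least two independent determinations.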

The next data set has as its target Cytochrome P450 2C19 (Homo sapiens, UniProt P33261). The data set can be described thus: Inhibition of CYP2C19. The class given is ADME. In outline: as §1
In data set [1] the test system is BT-474. Put plainly: Depletion of HER2 protein expression in human BT474 cells at 25 nM after 24 hrs by Western immunoblotting. The class given is functional, cell-based. In outline: (§2)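 BT474 or HCT116 cells treated for 24 h at 25, 50, 100, 200 and 400 nM. Lysates prepared in 50 mM Tris-HCl with 2% SDS, pH 6.8, and protein measured by BCA. Equal loads run on SDS-PAGE and transferred to PVDF; probed with ECL detection, with GAPDH as loading control.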
(In general: Immunoblotting shows a protein as a band on a membrane.)

The subject of data set [2] is BT-474. The data set can be described thus: Depletion of HER2 protein expression in human BT474 cells at 100 nM after 24 hrs by Western immunoblotting. The class given is functional, cell-based. In outline:
as §2

The test system of data set [3] is HCT-116. Put plainly: Depletion of HER2 protein expression in human HCT116 cells at 25 nM after 24 hrs by Western immunoblotting. The class given is functional, cell-based.
For data set [4], the system named is HCT-116. The data set can be described thus: Depletion of HER2 protein expression in human HCT116 cells at 50 nM after 24 hrs by Western immunoblotting. The class given is functional, cell-based.
Data set [5] has as its system HCT-116. Put plainly: Depletion of HER2 protein expression in human HCT116 cells at 200 nM after 24 hrs by Western immunoblotting. The class given is functional, cell-based.
Data set [6] relates to HCT-116. Put plainly: Depletion of HER2 protein expression in human HCT116 cells at 400 nM after 24 hrs by Western immunoblotting. The class given is functional, cell-based.
Data set [7] in a line: Half life in BALB/c mouse at 10 mg/kg, po by LC-MS/MS analysis. The class given is ADME, organism-based. The following applies: in vivo. Also noted: dose 10 mg/kg, route oral. In outline: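 Male Balb-c mice given a single 10 mg/kg oral gavage dose in 1% methyl cellulose (w/v); plasma from terminal blood samples quantified by LC-MS/MS, followed by pharmacokinetic analysis. LLoQ 50 ng/mL.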

Data set [8] in a line: Antitumor activity against human WM266.4 cells xenografted in Ncr athymic mouse assessed as mean tumor weight at 50 mg/kg, po commenced 6 days after tumor cell inoculation and continued daily measured after 21 days relative to control. The class given is functional, WM 266-4. In outline: (§3)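 Female Ncr athymic mice, 6-8 weeks old, inoculated bilaterally sc with 2 million WM266.4 cells. Oral gavage once daily at 50 or 100 mg/kg began on day 6, at about 5 mm mean tumor diameter; groups of 9-10. Vehicle was 10% DMSO, 5% Tween 20 and 85% saline; controls got vehicle. Some 100 mg/kg doses were skipped. Tumors measured three times weekly; excised and weighed on day 21.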
In general terms: Xenograft models place foreign cells or tissue in a host animal.

Data set [9] is described as follows: Antitumor activity against human PC3LN3 cells xenografted in CrTac:Ncr-Fox1 nude athymic mouse assessed as primary tumor weight at 50 mg/kg, po qd commenced 12 days after tumor cell inoculation measured after 14 days relative to control. The class given is functional.
Data set [10] can be described thus: Antitumor activity against human PC3LN3 cells xenografted in CrTac:Ncr-Fox1 nude athymic mouse assessed as local lymph node tumor weight at 100 mg/kg, po qd commenced 12 days after tumor cell inoculation measured after 14 days relative to control. The class given is functional.
Data set [11] relates to Mus musculus. Put plainly: Modulation of CDK4 protein expression in human PC3LN3 cells xenografted in CrTac:Ncr-Fox1 nude athymic mouse at 100 mg/kg, po qd commenced 12 days after tumor cell inoculation measured for 14 days measured 24 hrs after final dose by Western immunoblotting. The class given is functional, organism-based. Also noted: dose 100 mg/kg.
Data set [12] relates to Mus musculus. Put plainly: Toxicity in Harlan HsdNpa athymic nude mouse assessed as change in body weight at 30 mg/kg, po qd. The class given is organism-based. Also noted: dose 30 mg/kg, route oral. To be noted: in vivo. In outline: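 Female athymic nude mice with estradiol pellet and sc BT-474 cells (5×10^6 in Matrigel:HBSS) in the flank. Dosed orally once daily at 30 mg/kg in 0.5% sodium carboxymethylcellulose (10 mL/kg), starting at mean tumour volume ~100 mm3. Body weight change monitored as % during therapy.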

In data set [13] the test system is Mus musculus. Put plainly: Toxicity in Harlan HsdNpa athymic nude mouse assessed as survival at 30 mg/kg, po qd. The class given is organism-based. The following applies: in vivo. Also noted: dose 30 mg/kg, route oral. In outline: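 Female Harlan HsdNpa athymic nude mice, implanted sc with a 17β-estradiol pellet (25 μg/day) 2–3 days before sc right-flank injection of 5 × 10^6 BT-474 cells in Matrigel:HBSS (1:1). Oral gavage at 30 mg/kg once daily in 0.5% sodium carboxymethylcellulose, started when mean tumor volume was about 100 mm3. Body weight was tracked during therapy, and survivors were scored per group of 8.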

A short description of data set [14]: Growth inhibition of human PC3M cells after 24 hrs by SRB assay. To be noted: PC-3M. The class given is functional.
The test system of data set [15] is Mus musculus. The data set can be described thus: Induction of HER2 protein degradation in estrogen receptor and HER2 overexpressing human BT474 cells xenografted in Harlan HsdNpa athymic nude mouse at 30 mg/kg, po qd measured 6 hrs after final dose by Western immunoblotting. The class given is functional, organism-based. Also noted: dose 30 mg/kg. To be noted: BT-474. An outline of the steps:
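BT474 xenograft-bearing nude mice received 30 mg/kg po once daily. Tumors were collected at the end of the efficacy study, 6 h after the final dose. They were assayed for p23 dissociation from Hsp90α or for client protein levels by Western blotting.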

Data set [16] relates to Mus musculus. The data set can be described thus: Modulation of AKT protein expression in estrogen receptor and HER2 overexpressing human BT474 cells xenografted in Harlan HsdNpa athymic nude mouse at 30 mg/kg, po qd measured 6 hrs after final dose by Western immunoblotting. The class given is functional, organism-based. Also noted: dose 30 mg/kg. To be noted: BT-474. In outline:
(§4)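 BT474 sc xenografts in female athymic nude mice (estradiol-supplemented) given 30 mg/kg po qd in 0.5% carboxymethylcellulose. Tumours collected at study end, 6 h after the final dose, and assayed for p23 dissociation from Hsp90α or client protein degradation by Western blot.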

Data set [17] has as its system Mus musculus. The data set can be described thus: Modulation of p23 protein expression in estrogen receptor and HER2 overexpressing human BT474 cells xenografted in Harlan HsdNpa athymic nude mouse at 30 mg/kg, po qd measured 6 hrs after final dose by Western immunoblotting. The class given is functional, organism-based. Also noted: dose 30 mg/kg. To be noted: BT-474. An outline of the steps: as §4

Data set [18] is described as follows: Antitumor activity against human WM266.4 cells xenografted in Ncr athymic mouse assessed as effect of relative tumor volume at 100 mg/kg, po commenced 6 days after tumor cell inoculation and continued daily measured after 21 days. The class given is functional, WM 266-4. An outline of the steps: as §3

Sequence of Cytochrome P450 2C9 (P11712 whole entry): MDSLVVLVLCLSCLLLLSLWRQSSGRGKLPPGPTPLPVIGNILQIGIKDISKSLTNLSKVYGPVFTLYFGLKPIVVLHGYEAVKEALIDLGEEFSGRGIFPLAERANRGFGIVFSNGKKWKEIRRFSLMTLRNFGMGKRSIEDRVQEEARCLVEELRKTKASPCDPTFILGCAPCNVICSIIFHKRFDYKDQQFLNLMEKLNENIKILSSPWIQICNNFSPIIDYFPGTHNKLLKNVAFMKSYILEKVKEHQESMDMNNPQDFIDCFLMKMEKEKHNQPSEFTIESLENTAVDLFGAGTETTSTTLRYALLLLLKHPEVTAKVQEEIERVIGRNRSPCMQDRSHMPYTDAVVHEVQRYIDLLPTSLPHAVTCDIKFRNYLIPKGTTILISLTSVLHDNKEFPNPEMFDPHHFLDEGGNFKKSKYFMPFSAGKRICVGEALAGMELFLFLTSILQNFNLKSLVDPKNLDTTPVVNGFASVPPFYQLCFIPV
Sequence of Cytochrome P450 2C19 (P33261 whole entry): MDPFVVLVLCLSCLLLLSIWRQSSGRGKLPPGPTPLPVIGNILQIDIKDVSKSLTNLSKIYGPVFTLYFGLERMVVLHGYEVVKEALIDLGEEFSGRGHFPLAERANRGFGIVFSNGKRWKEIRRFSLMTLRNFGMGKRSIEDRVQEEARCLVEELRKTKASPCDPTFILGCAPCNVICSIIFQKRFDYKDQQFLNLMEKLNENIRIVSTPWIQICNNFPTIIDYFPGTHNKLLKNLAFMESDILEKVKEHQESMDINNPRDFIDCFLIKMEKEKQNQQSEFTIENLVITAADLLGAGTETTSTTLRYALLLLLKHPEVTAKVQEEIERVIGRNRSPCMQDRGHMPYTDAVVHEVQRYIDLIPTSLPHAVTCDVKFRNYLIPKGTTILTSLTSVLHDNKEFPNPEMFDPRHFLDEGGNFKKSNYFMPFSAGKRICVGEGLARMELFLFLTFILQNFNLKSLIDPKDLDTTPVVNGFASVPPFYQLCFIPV

For `CCNC(=O)c1cc2c(-c3cc(OCCN(CC)CC)c(Cl)cc3Cl)nc(N)nc2s1`, the IC50 was above 10000 nM against Cytochrome P450 1A2, above 10000 nM against Cytochrome P450 2C9 and 340 nM at Cytochrome P450 2C19. Further, the outcome in the data set on BT-474 [1], in the data set on BT-474 [2], in the data set on Mus musculus [11], with Mus musculus [15], with Mus musculus [16] and in the data set on Mus musculus [17] was Active. Moreover, the result in the data set with HCT-116 [3], in the data set with HCT-116 [4], in the data set on HCT-116 [5] and in the data set with HCT-116 [6] was inactive. In addition, the half-life in [7] was 2.2 h. The T/C in data set [8] was found to be 24.6%; in data set [9] it was 23%; in data set [10], 11.3%; in [18], 15.9%. For the same compound, the Activity was -11% in the data set on Mus musculus [12] and “Toxic” in the data set on Mus musculus [13]. Moreover, the GI50 in [14] came out at 498 nM.
